Measured values pooled from the literature.
Lines come from different studies, so protocols differ.
Target: Phosphorylase b kinase gamma catalytic chain, liver/testis isoform (PHKG2, Homo sapiens, UniProt P15735)
Sequence (P15735 1-406, as in one of the studies): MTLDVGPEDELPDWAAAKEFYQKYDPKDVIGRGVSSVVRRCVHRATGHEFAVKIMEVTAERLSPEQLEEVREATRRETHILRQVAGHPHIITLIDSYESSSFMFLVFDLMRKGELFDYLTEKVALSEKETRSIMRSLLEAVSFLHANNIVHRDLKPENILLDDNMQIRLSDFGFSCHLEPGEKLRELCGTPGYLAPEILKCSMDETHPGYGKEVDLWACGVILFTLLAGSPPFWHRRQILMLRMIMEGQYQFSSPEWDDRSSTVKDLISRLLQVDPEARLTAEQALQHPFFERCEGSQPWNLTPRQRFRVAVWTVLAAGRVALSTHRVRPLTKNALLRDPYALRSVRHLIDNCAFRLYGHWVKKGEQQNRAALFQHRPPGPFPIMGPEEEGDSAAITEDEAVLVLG

| Structure (SMILES) | effect on | technique | tested at | remaining binding [%] |
| --- | --- | --- | --- | --- |
| O=C(c1ccc(Nc2ncc(Cl)c(-c3cc4ccccc4s3)n2)cc1)N1CCC(N2CCCC2)CC1 | binding | competition with immobilised ligand | 1 µM | 74 |
| Cc1cc(-n2nc(Cc3cc(F)cc(C(F)(F)F)c3)nc2C)ccc1C(N)=O | cell-free assay | competition with immobilised ligand | 1 µM | 100 |
| O=C(NCC1CCOCC1)c1n[nH]cc1NC(=O)c1c(F)cccc1F | binding | competition with immobilised ligand | 1 µM | 96 |
| CN(C)c1nccc(-c2cnc3ncccn23)n1 | binding |  | 1 µM | 89 |
| O=C(NCCCN1CCOCC1)c1ccc(Nc2ncc(Cl)c(-c3ccc(Cl)s3)n2)cc1 | binding | competition with immobilised ligand | 1 µM | 60 |
| O=C(N1CCS(=O)(=O)CC1)N1C[C@H](c2ccc(OC(F)(F)F)cc2)C[C@H](c2nc(C3CC3)no2)C1 | cell-free assay | competition with immobilised ligand | 1 µM | 100 |
| F[C@@H]1CCN(c2nccc(-c3cnn4ncccc34)n2)C1 | binding |  | 1 µM | 100 |
| Cc1cnc(Nc2ccc(C(=O)N3CCC(N4CCCC4)CC3)cc2)nc1-c1cc2ccccc2s1 | binding | competition with immobilised ligand | 1 µM | 51 |
| N#CC1(c2ccccn2)CCN(Cc2cc(C(=O)N3CCCC3)c(=O)n3ccccc23)CC1 | cell-free assay | competition with immobilised ligand | 1 µM | 85 |
| COc1cnc(Nc2cccc(S(N)(=O)=O)c2)nc1N1CCN(c2ccccc2)CC1 | binding | competition with immobilised ligand | 1 µM | 82 |
| Cc1c[nH]c2nccc(Oc3c(F)cc(Nc4cc(Cl)nc(N)n4)cc3F)c12 | cell-free assay | competition with immobilised ligand | 0.1 µM | 89 |
| C[C@@H](c1ccc(-n2cnc3c(N)ncnc32)cc1)N1CCc2nn(C)c(Cc3ccccc3)c2C1=O | binding | competition with immobilised ligand | 0.1 µM | 100 |
| CN(c1nccc(-c2cnn3ncccc23)n1)C1CC1 | binding |  | 1 µM | 81 |
| COc1ncc2cc3ccccc3nc2c1C#N | cell-free assay | competition with immobilised ligand | 5 µM | 100 |
| O=C(Nc1ccc(Oc2ccc(F)cc2)cc1)N1CCc2ncccc2[C@H]1c1ccc(F)cc1 | cell-free assay | competition with immobilised ligand | 1 µM | 100 |
| N[C@H]1CCN(c2nccc(-c3cnn4ncccc34)n2)C1 | binding |  | 1 µM | 77 |
| CCN1CCN(Cc2ccc(C(=O)Nc3ccc(C)c(Oc4ccc5c(c4)CC(=O)N5)c3)cc2C(F)(F)F)CC1 | binding | competition with immobilised ligand | 1 µM | 100 |
| C[C@H]1CCN(c2nccc(-c3cnn4ncccc34)n2)C1 | binding |  | 1 µM | 79 |
| c1cncc(-c2cccc(Nc3nccc(NC4CCCCC4)n3)c2)c1 | binding | competition with immobilised ligand | 10 µM | 71 |
| CN(C)c1ncc(F)c(-c2cnn3ncccc23)n1 | binding |  | 1 µM | 69 |
| O=C(NCCCC1CCCCC1)c1ccc(CNC(=O)c2cnn(-c3ccccc3)c2C(F)(F)F)cc1 | cell-free assay | competition with immobilised ligand | 0.1 µM | 100 |
